From ChEMBL document CHEMBL4406804, “Discovery of a Potent Steroidal Glucocorticoid Receptor Antagonist with Enhanced Selectivity against the Progesterone and Androgen Receptors (OP-3633)” (J Med Chem, 2019)
pIC50: −log10 of the molar value.

What was measured:
[1] = Volume of distribution at steady state in mini-pig at 0.5 mg/kg, iv; format: ADME, organism-based, Sus scrofa domesticus; settings: in vivo, read-out: Vdss
[2] = Half-life in dog at 0.5 mg/kg, iv; format: ADME, organism-based, Canis lupus familiaris; settings: in vivo
[3] = Toxicity in female rat assessed as effect on food consumption at 250 mg/kg/day, po administered once daily via gavage for 14 days; format: organism-based; settings: in vivo, 336 h
[4] = AUC in rat at 5 mg/kg, po; format: ADME, organism-based; settings: in vivo
In short: (§1)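 Rat PK study. The iv dose of 0.5 mg/kg was given in 10% DMSO, 70% PEG 400 and 20% water. The oral dose of 5 mg/kg was given in 5% DMSO / 95% of 0.2% Tween 80 in 0.25% CMC, adjusted to pH 4 for one compound. Read-outs were CL, Vss, iv t1/2, F, Cmax and AUC.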

[5] = Toxicity in female rat assessed as effect on body weight at 250 mg/kg/day, po administered once daily via gavage for 14 days; format: organism-based; settings: in vivo, 336 h
[6] = Volume of distribution at steady state in dog at 0.5 mg/kg, iv; format: ADME, organism-based, Canis lupus familiaris; settings: in vivo, read-out: Vdss
[7] = Clearance in rat at 0.5 mg/kg, iv; format: ADME, organism-based; settings: in vivo; in short: as §1
[8] = Cmax in dog at 5 mg/kg, po; format: ADME, organism-based, Canis lupus familiaris; set-up: dose 5 mg/kg, route oral; settings: in vivo
[9] = Clearance in mini-pig at 0.5 mg/kg, iv; format: ADME, organism-based, Sus scrofa domesticus; settings: in vivo
[10] = Oral bioavailability in mini-pig at 5 mg/kg; format: ADME, organism-based, Sus scrofa domesticus; settings: in vivo
[11] = target: T1, Progesterone receptor (Homo sapiens, UniProt P06401); test: Antagonist activity at human progesterone receptor expressed in CHO-K1 cells harboring firefly luciferase gene after 20 hrs by One-Glo luciferase reporter gene assay; format: cell-based
T1 sequence (P06401 whole entry): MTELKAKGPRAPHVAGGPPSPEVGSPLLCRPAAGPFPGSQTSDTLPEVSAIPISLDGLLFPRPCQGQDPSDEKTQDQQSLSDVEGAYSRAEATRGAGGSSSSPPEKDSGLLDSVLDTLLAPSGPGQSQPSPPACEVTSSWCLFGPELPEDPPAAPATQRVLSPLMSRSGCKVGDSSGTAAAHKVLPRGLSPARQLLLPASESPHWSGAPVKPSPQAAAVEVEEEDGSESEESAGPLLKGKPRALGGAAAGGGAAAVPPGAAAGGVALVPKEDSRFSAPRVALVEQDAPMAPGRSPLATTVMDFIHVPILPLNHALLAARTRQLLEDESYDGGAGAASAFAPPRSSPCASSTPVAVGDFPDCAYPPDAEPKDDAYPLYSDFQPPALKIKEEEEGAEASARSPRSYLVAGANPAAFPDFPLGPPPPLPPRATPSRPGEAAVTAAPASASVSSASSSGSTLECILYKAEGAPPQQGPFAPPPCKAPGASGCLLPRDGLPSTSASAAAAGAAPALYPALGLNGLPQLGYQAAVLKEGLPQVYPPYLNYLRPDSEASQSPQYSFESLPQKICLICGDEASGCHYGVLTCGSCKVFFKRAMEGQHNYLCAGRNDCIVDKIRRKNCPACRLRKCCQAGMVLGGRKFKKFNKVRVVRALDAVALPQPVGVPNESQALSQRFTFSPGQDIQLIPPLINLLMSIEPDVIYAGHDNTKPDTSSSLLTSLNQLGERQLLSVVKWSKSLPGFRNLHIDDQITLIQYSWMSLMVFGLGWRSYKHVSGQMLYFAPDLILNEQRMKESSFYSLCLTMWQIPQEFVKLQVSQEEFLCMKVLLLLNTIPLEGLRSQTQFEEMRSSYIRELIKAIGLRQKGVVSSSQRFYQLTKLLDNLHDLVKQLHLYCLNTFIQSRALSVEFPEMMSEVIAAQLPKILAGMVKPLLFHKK
In short: (§2)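 Cell-based luciferase reporter assays for GR, AR and PR, run in agonist and antagonist modes. Potency and Emax are averages of at least two determinations, reported with SD.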

[12] = target: T2, Androgen receptor (Homo sapiens, UniProt P10275); test: Agonist activity at human androgen receptor in human LNCAP cells harboring firefly luciferase gene after 20 hrs by One-Glo luciferase reporter gene assay relative to mifepristone; format: cell-based; in short: as §2
T2 sequence (P10275 whole entry): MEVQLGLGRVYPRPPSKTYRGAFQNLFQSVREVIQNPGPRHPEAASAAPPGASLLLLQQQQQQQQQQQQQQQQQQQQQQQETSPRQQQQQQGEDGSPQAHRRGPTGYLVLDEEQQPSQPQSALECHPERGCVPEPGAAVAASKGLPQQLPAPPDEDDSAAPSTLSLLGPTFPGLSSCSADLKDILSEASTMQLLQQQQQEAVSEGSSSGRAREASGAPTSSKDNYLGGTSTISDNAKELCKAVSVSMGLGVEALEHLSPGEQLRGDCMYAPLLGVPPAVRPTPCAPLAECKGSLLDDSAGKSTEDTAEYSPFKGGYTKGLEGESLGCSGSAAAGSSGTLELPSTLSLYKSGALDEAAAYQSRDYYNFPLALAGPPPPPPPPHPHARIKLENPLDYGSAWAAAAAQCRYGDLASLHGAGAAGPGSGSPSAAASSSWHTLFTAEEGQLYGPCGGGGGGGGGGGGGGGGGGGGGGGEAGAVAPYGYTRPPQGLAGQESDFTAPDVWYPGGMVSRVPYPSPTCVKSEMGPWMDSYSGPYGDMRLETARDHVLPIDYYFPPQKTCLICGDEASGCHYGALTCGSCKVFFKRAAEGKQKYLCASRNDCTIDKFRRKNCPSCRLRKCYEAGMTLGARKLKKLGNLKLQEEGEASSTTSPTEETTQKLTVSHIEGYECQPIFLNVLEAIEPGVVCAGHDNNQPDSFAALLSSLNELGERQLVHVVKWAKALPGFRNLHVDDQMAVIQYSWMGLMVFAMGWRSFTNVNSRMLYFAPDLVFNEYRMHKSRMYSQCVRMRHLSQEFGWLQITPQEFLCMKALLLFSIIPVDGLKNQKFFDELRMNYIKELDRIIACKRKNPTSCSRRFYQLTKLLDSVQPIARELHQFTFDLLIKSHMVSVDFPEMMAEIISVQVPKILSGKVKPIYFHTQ

[13] = test system: Mus musculus; test: Unbound plasma concentration in hsd:athymic Nude-Foxn1nu mouse xenografted with human HCC1806 cells at 150 mg/kg, po administered as single dose via gavage and measured after 1 to 6 hrs […]; format: ADME, organism-based; settings: in vivo
In short: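 Mice bearing HCC1806 xenografts received a bolus oral dose of cortisol at 5 mg/kg to activate GR, plus a single oral gavage dose of the test agent at 150 mg/kg. An unbound plasma concentration-time profile was taken up to 6 h, with n = 3 mice per group.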

CC#C[C@]1(O)CC[C@H]2[C@@H]3CCC4=CC(=O)CC[C@]4(C)[C@H]3[C@@H](c3ccc(N(C)C)cc3)C[C@@]21C
Vd [1]: 1.45 L/kg | half-life [2]: 16.2 h | Activity [3]: Non-Toxic | AUC [4]: 1020 ng·h/mL | Activity [5]: Non-Toxic | Vd [6]: 8.32 L/kg | clearance [7]: 51.7 mL/min/kg | Cmax [8]: 1260 ng/mL | clearance [9]: 12.5 mL/min/kg | bioavailability [10]: 35.9% | pIC50 [11]: 5.95 | Emax at 20 h [12]: 13.3% | Cp(f) [13]: 400 nM
